Most compounds without a hit are left out; they make up all but 3.1% or so of the library.
Ecoli rRNA inh – inhibitors of bacterial rRNA selective over humanized ribosomes | GFP signal change (wild-type ribosome), % (concentration not given with the values) | E. coli WT GFP vs humanized-ribosome RFP mutants, fluorescence, 24 h; hits give low values; DMSO median 0, no signal -100 | hit rate 1.6% among 350,000 | AID 720706;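 active means significant combined selectivity score with lowered wild-type GFP, culture density cut under 30%, mutant RFP and density less affected; inactive means any of these conditions unmet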
Cneo AK release – causes C. neoformans cell lysis. adenylate kinase release luminescence, 4 h; normalised: neutral wells 0, clomiphene wells 100. lysis activity, % at 15 µM. hit rate 0.2% among 360,000. AID 651654;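 active means mean lysis activity across replicates of at least 80%, whatever share of replicates individually reach that level; inactive means mean lysis activity below 80%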
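Signal: Adenylate kinase release luminescence | Assay system: Log-phase Cryptococcus neoformans yeast cells | Input: Cells at 5 × 10^6 per mL | Buffer or medium: Fresh YPD growth medium | Compound: Single dose | Schedule: Static 4 h at 37 °C with compound, 1 h detection | Controls: Clomiphene | Read-out: Luminescence rise reflecting yeast cell lysis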
DENV2 CPE – inhibitors of DENV2 cytopathic effect | DENV2-infected cells, cytopathic effect rescue, plate reader | CPE inhibition, % at 9.99 µM | hit rate 1.7% among 350,000; in the data active means CPE inhibition above about 20%, passing the limit was not always enough; inconclusive means no clear call, values can overlap the other calls; tested in BHK-21 cells;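 further: 0% = median of neutral control wells and 100% = median of positive control wells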
miR122 inh – miR-122 inhibition in Huh7 cells; Huh7 miR-122 Renilla luciferase sensor, 48 h; neutral wells = 0, positive control = 100; AID 602342; activation (reporter increase), % at 12.5 µM; hit rate 0.3% among 340,000;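 active means mean replicate activation score at least 90 and every replicate individually at or above 90; inconclusive means only one of the two criteria met; inactive means neither criterion met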;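 further: higher luciferase means less miR-122 activity so hits act as miR-122 inhibitors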
E-sel inducer – induces E-selectin expression in human endothelial cells | P16581 | HUVEC E-selectin immunofluorescence imaging; normalized: neutral wells 0, TNF-alpha wells 100 | activation, % at 7.58 µM | hit rate 0.37% among 260,000 | AID 686992;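 active means mean E-selectin-positive cell signal at least 10% of the positive control, reached in at least 60% of replicates, without over 20% cell loss; inconclusive means no rule given, readout overlaps actives, possibly toxicity-flagged; inactive means the rest, including those meeting only one limit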
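Test system – human umbilical vein endothelial cells (HUVEC), E-selectin induction · Input – 3,000 HUVEC seeded per well · Buffer or medium – EGM-2, gelatin · Compound dosing – single-point compound dose · Detection – immunofluorescence imaging · Measure – percent E-selectin-positive cells · Controls – TNF-alpha high, DMSO low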
AID977621 – wild-type E. coli growth inhibition versus H69 humanized strain – H69 mutant RFP, wild-type GFP, cherry-pick, dose response; shares compounds with Ecoli rRNA inh; fluorescence, 24 h; activity change, negative = inhibition at 50 µM; 1,900 tested, under 10 active; AID 977621;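 active means Wild-type ribosome reporter drop at least double the humanized mutant ribosome reporter drop, growth loss under a set limit; inconclusive means no clear call, values can overlap the other calls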;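 further: wild-type GFP and H69 mutant RFP strains grown together 50/50 in each well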
AID977628 – growth of wild-type and h24-humanized E. coli strains – h24 mutant RFP vs wild-type GFP, cherry-pick, dose response | 1,900 tested, under 10 active | E. coli WT GFP strain growth, fluorescence, 24 h | activity change, negative = inhibition at 50 µM | shares compounds with Ecoli rRNA inh | AID 977628;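 active means compound lowering the normal-ribosome reporter at least twice as much as the humanized-ribosome reporter, growth loss under a set limit; inconclusive means no clear call, values can overlap the other calls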;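 further: wild-type GFP and h24 humanized RFP strains co-cultured 1 to 1 per well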
Active calls of the source: *; ? = inconclusive; . = no result shown; [ ] = dose if it differs, or a comment.

SMILES | Ecoli rRNA inh | Cneo AK release | DENV2 CPE | miR122 inh | E-sel inducer | AID977621 | others
CC1C=Cc2ccccc2N1C(=O)c1ccccc1 (stereo not drawn) | -32* | -2 | . | 0 | . | 2.5
O=C(/C=C/c1ccc(F)cc1)N1CCc2ccccc2C1 | -9 | -2 | -5 | 9 | 6 | .
CC(C)(C)NC(=O)C(c1ccccc1)n1c(=O)c(-c2ccco2)nc2ccccc21 (stereo not drawn) | 1 | . | ? | . | 1 | .
CC(=O)NS(=O)(=O)c1ccc(NC(=O)COc2ccc(C(=O)c3ccccc3)cc2)cc1 | -27* | 1 | -10 | -1 | . | ?
COc1cc(SC)ccc1C(=O)Nc1cccc(S(=O)(=O)NC2=NCCCCC2)c1 | -9 | -7 | ? | -1 | 1 | .
CNC[C@@H]1Oc2cc(C#Cc3ccccn3)ccc2S(=O)(=O)N([C@H](C)CO)C[C@H]1C | -2 | -1 | ? | -7[16.7 µM] | 0 | .
Cn1c(=O)c2c(nc(N3CCOCC3)n2C/C=C/c2ccccc2)n(C)c1=O | -18* | 0 | -4 | -1 | -1 | -9.2 | AID977628=-11
O=C(Nc1ccccc1N1CCOCC1)C1CCCCN1S(=O)(=O)c1ccccc1 (stereo not drawn) | -31* | . | 3 | . | 3 | -11 | AID977628=-17
CCC(=O)n1nc(-c2ccccc2)nc1NCc1ccccc1 | -3 | . | . | -4 | . | .
Cc1ccc2c(c1)COc1c3ccc(C(=O)N[C@@H](CO)C(C)C)cc3nn1-2 | -36 | -16 | 6 | -3 | 7 | .
CCc1cc(C(=O)N2CCCC(C(=O)c3cccc4ccccc34)C2)n(C)n1 (stereo not drawn) | -26* | . | 10 | . | 4 | -6.8
CC(C)NC(=O)Nc1ccc2c(c1)C(=O)N(C)[C@H]1CC[C@H](CC(=O)NCC(F)(F)F)O[C@H]1CO2 | 2 | -7 | 3 | -33[16.7 µM] | 0 | .
C[C@@H]1COCn2nncc2CC[C@H](C)C(=O)N1 | 4 | . | . | . | . | .
C[C@@H]1CCCCO[C@@H](CN(C)C)[C@H](C)CN([C@@H](C)CO)C(=O)c2cc(NC(=O)Nc3cccc4ccccc34)ccc2O1 | 3 | 2 | ? | 1[16.7 µM] | 0 | -5.2 | AID977628=6.2
C[C@H]1CN([C@@H](C)CO)C(=O)Cc2cc(NS(=O)(=O)c3cccs3)ccc2O[C@@H]1CN(C)C | 1 | 4 | -11 | -2[16.7 µM] | -4 | .
CCn1ncc(Br)c1C(=O)Nc1ccc2c(c1)OCCO2 | -21* | . | -1 | . | 9 | . | AID977628=-9.9
C[C@@H]1CN([C@@H](C)CO)C(=O)c2cc(Br)cnc2O[C@H]1CN(C)C(=O)C1CCC1 | 9 | . | . | -4[16.7 µM] | 0 | .
COC(C(=O)Nc1ccnn1C1CCN(Cc2ccc(Cl)s2)CC1)c1ccccc1 (stereo not drawn) | -22* | 0 | ? | -7 | . | -4.8 | AID977628=-9.8
CCN(CC)CC(=O)Nc1ccc(-c2ccc(NC(=O)CN(CC)CC)c(OC)c2)cc1OC | -23* | . | 3 | -7 | . | -25
CCOc1ccc(CN(C)C(=O)c2ccc(NS(=O)(=O)c3ccc4[nH]c(=O)[nH]c4c3)cc2)cc1 | -17* | -3 | ? | 0 | 2 | -25 | AID977628=?
COc1ccc(Cc2nnc(NC(=O)c3ccccc3F)s2)cc1OC | -5 | 0 | -3 | 4 | . | .
COc1ccc(-c2cnc3c(c2)C(=O)N([C@@H](C)CO)C[C@@H](C)[C@@H](CN(C)S(=O)(=O)c2ccc(OC)cc2)O3)cc1 | 7 | . | . | -1[16.7 µM] | 1 | .
COc1ccc(CCNC(=O)C2CC3Cn4c(nc5cc(Cl)c(Cl)cc54)C3N2C)cc1 (stereo not drawn) | -4 | -3 | -4 | 4 | 0 | .
Cn1c(CCN2CCOCC2)nc2cc(NC(=O)c3cccs3)ccc21 | -18* | . | 2 | . | . | -9.8 | AID977628=?
Cc1cc(C(=O)COC(=O)CNC(=O)c2ccccc2)c(C)n1CC1CCCO1 (stereo not drawn) | -20* | . | 8 | . | 0 | -4.9 | AID977628=-10
Cc1cccc(Oc2ccc(NC(=O)c3ccccc3C(=O)O)cc2)c1 | -23* | -3 | 11 | -20 | -1 | -17 | AID977628=?
O=C(O)c1ccccc1-c1ccccc1C(=O)Nc1ccc2c(c1)CCC2 | -21* | -1 | -1 | -3 | 0 | -12
O=C(Nc1cccc(F)c1)N1CCCCN2[C@H](CO)[C@@H](c3ccc(C#Cc4ccccc4)cc3)[C@H]2C1 | -57 | 0 | 1 | -7[16.7 µM] | 0 | .

Source: PubChem BioAssay
